# Reference: ChEMBL document CHEMBL4813970, “Design, synthesis and evaluation of novel dimethylamino chalcone-O-alkylamines derivatives as potential multifunctional agents against Alzheimer's disease” (Eur J Med Chem, 2021)
# Key:
# [1] = molecular target: T1, Amyloid-beta precursor protein (Homo sapiens, UniProt P05067); assay: Disaggregation of self-induced amyloid beta (1 to 42) (unknown origin) at 25 uM measured by Thioflavin T based fluorometric assay relative to control
# Homo sapiens = species on record: Homo sapiens; assay: Selectivity index, ratio of IC50 for recombinant human MAO-A to IC50 for recombinant human MAO-B
# Procedure, shortened: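 Selectivity index taken as IC50(hMAO-A)/IC50(hMAO-B). IC50 values are mean ± SEM from three experiments.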
# [2] = molecular target: T1, Amyloid-beta precursor protein; assay: Disaggregation of Cu2+ induced amyloid beta (1 to 42 residues) (unknown origin) aggregation at 25 uM by thioflavin-T fluorescence method relative to control
# Acetylcholinesterase [3] = molecular target: Acetylcholinesterase (Electrophorus electricus, UniProt O42275); assay: Inhibition of electric eel AChE using acetylthiocholine iodide as substrate by Ellman's method
# [4] = Antioxidant activity of compound assessed as trolox equivalent antioxidant capacity by ORAC-FL assay; type: functional
# Butyrylcholinesterase = Butyrylcholinesterase (Rattus norvegicus, UniProt Q9JKC1); assay: Inhibition of rat serum BuChE by Ellman's method
# [5] = molecular target: T2, Amine oxidase [flavin-containing] A (Homo sapiens, UniProt P21397); assay: Inhibition of human recombinant MAO-A by multimode plate reader assay
# T2 sequence (P21397 whole entry): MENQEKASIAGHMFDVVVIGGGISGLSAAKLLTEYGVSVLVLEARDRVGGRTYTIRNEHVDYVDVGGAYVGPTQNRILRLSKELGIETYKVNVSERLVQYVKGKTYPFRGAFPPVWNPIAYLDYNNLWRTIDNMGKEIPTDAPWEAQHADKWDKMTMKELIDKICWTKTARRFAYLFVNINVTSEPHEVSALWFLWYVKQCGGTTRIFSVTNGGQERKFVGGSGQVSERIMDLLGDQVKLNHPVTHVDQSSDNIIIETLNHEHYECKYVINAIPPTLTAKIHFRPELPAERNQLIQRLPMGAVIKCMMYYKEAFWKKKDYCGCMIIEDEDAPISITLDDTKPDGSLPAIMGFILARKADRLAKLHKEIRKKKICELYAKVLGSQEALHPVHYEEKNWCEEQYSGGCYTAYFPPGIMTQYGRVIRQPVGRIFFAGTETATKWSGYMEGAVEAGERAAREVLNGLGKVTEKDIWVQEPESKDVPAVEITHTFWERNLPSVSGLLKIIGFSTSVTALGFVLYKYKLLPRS
# [6] = molecular target: T3, Amine oxidase [flavin-containing] B (Homo sapiens, UniProt P27338); assay: Inhibition of human recombinant MAO-B by multimode plate reader assay
# T3 sequence (P27338 whole entry): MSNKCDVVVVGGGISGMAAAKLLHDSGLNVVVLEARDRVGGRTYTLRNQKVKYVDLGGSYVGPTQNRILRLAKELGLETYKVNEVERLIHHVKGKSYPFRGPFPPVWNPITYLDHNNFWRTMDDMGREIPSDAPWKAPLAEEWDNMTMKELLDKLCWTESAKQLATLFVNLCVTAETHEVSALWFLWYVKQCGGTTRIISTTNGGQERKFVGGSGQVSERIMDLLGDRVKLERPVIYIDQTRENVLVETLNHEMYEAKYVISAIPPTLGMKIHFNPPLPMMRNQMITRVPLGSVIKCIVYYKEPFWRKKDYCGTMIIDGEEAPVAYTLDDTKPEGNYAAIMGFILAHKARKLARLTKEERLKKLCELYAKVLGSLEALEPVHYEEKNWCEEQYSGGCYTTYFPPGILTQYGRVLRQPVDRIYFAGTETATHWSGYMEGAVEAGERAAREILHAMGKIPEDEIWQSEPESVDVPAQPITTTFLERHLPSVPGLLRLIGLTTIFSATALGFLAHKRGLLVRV
# [7] = molecular target: T1, Amyloid-beta precursor protein; assay: Inhibition of self-induced amyloid beta (1 to 42) (unknown origin) aggregation by T-fluorescence assay relative to control
# Procedure, shortened: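 IC50 by ThT fluorescence (excitation 446 nm, emission 490 nm). Computed only where inhibition of self-induced Aβ1-42 aggregation at 25 μM exceeded 90%. Triplicate; mean of three independent experiments.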
# Acetylcholinesterase [8] = molecular target: T4, Acetylcholinesterase (Rattus norvegicus, UniProt P37136); assay: Inhibition of rat cortex homogenate acetylcholinesterase by Ellman's method
# T4 sequence (P37136 whole entry): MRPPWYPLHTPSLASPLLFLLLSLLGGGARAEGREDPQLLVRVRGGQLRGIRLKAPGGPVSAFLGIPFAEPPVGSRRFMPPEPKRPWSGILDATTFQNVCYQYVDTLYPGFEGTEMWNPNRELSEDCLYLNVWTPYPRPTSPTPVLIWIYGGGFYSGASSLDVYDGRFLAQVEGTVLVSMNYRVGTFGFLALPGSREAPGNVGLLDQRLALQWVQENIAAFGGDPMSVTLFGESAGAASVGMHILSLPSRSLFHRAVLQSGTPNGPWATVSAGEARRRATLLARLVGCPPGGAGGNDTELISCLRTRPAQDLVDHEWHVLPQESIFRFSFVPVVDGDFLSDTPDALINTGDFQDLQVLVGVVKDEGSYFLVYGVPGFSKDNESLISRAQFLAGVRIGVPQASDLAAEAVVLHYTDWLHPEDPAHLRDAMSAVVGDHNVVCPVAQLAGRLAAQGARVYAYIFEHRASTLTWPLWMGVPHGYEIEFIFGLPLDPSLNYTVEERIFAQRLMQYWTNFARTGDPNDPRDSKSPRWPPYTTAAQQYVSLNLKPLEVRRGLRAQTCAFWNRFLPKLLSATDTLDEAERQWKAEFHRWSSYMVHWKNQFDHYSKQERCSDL
# [9] = molecular target: T1, Amyloid-beta precursor protein; assay: Inhibition of Cu2+ induced amyloid beta (1 to 42 residues) (unknown origin) aggregation at 25 uM by thioflavin-T fluorescence method relative to control
# [10] = molecular target: T1, Amyloid-beta precursor protein; assay: Inhibition of self-induced amyloid beta (1 to 42) (unknown origin) aggregation at 25 uM by T-fluorescence assay relative to control
# Procedure, shortened: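 Self-induced Aβ1-42 aggregation measured by ThT fluorescence, excitation 446 nm and emission 490 nm. Compound and Aβ1-42 each at 25 μM. Run in triplicate. Values are mean of three independent experiments.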
# Sequence of Butyrylcholinesterase (Q9JKC1 whole entry): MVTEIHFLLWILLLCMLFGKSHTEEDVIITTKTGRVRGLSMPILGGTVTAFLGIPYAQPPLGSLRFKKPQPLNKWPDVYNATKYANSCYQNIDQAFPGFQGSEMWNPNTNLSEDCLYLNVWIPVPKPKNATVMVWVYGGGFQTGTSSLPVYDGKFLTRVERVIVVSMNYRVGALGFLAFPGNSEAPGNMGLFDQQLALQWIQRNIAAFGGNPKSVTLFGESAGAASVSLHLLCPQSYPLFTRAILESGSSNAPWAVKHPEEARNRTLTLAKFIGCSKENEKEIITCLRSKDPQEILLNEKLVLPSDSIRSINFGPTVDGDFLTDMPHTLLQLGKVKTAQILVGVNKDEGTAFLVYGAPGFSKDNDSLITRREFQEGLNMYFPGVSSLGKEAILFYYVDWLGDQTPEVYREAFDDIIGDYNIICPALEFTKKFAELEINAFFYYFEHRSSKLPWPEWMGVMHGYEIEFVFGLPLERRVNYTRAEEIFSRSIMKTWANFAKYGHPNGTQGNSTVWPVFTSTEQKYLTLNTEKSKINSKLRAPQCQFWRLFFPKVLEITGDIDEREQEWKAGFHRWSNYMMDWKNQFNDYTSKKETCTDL
# T1 sequence (P05067 whole entry): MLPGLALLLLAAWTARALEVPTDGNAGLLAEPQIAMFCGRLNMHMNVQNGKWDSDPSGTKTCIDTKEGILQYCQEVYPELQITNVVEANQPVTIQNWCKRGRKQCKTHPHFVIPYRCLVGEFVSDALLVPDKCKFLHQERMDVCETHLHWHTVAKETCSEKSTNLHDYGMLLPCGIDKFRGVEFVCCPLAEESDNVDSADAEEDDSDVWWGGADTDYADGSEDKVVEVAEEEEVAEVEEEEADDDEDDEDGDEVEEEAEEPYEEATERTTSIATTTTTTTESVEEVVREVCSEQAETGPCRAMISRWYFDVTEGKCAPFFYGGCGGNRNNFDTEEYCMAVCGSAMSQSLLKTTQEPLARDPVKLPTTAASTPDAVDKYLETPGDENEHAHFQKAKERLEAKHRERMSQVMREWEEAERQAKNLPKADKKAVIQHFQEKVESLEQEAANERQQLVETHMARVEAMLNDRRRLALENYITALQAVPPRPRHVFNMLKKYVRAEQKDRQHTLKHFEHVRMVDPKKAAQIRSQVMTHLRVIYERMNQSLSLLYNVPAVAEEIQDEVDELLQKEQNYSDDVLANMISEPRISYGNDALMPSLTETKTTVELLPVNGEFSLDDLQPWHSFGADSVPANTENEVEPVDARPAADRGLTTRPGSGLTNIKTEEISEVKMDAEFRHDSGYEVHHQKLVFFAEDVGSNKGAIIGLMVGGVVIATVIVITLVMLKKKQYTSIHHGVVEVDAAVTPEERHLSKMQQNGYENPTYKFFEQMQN
# Sequence of Acetylcholinesterase (Electrophorus electricus, UniProt O42275) (O42275 whole entry): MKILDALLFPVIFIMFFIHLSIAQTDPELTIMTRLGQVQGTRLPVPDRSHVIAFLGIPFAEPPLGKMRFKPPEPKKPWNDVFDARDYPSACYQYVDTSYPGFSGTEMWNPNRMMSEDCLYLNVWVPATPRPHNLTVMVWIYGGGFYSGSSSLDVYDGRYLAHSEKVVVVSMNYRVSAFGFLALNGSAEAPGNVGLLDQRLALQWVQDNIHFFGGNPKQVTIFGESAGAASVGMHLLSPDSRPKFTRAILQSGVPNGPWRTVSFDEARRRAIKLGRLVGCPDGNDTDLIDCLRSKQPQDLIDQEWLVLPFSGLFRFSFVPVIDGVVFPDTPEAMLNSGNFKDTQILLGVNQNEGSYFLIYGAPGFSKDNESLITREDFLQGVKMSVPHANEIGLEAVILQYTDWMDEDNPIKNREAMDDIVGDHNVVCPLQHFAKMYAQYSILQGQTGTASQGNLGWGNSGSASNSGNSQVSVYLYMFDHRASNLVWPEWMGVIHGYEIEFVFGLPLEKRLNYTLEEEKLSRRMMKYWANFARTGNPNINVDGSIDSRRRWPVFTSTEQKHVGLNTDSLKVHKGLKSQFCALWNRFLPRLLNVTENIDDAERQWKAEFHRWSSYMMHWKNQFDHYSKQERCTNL
SMILES,Activity [1],Selectivity Index (Homo sapiens),Activity [2],IC50 (Acetylcholinesterase [3]),Activity [4],IC50 (Butyrylcholinesterase),IC50 [5],IC50 [6],IC50 ([7]; read-out: IC50),IC50 (Acetylcholinesterase [8]),inhibition [9],inhibition [10],IC50 [7]
CCN(CCCCOc1ccc(C(=O)/C=C/c2ccc(N(C)C)cc2)c(O)c1)Cc1ccccc1OC,99.7%,25,73%,4.12 µM,1.4,> 500 µM,27.5 µM,1.1 µM,1.48 µM,0.65 µM,91.9%,,
CCN(CCCCCCOc1ccc(C(=O)/C=C/c2ccc(N(C)C)cc2)c(O)c1)Cc1ccccc1OC,92.6%,77.6,85.6%,5.17 µM,1.4,> 500 µM,54.3 µM,0.7 µM,1.49 µM,0.56 µM,93.2%,,
CCN(CCCOc1ccc(C(=O)/C=C/c2ccc(N(C)C)cc2)c(O)c1)Cc1ccc(N(C)C)cc1,73.7%,4.2,77.6%,6.21 µM,1.3,> 500 µM,57.5 µM,13.7 µM,1.32 µM,2.47 µM,95%,,
CCN(CCCCOc1ccc(C(=O)/C=C/c2ccc(N(C)C)cc2)c(O)c1)Cc1ccccc1,97.2%,8.7,82.1%,4.3 µM,1.5,202 µM,77.3 µM,8.9 µM,3.78 µM,1.39 µM,93.9%,,
CCN(CCCCCCOc1ccc(C(=O)/C=C/c2ccc(N(C)C)cc2)c(O)c1)Cc1ccccc1N(C)C,87.9%,18,83.4%,2.44 µM,2,422 µM,37.8 µM,2.1 µM,1.03 µM,0.31 µM,96.5%,,
CN(C)c1ccc(/C=C/C(=O)c2ccc(N(C)C)cc2O)cc1,,4,,> 500 µM,1.7,> 500 µM,47.9 µM,12.1 µM,,> 500 µM,,64.3%,
COc1ccc(C(=O)/C=C/c2ccc(N(C)C)cc2)c(O)c1,,36.3,,> 500 µM,1.2,> 500 µM,7.62 µM,0.21 µM,,> 500 µM,,59.7%,
CCN(CCCOc1ccc(C(=O)/C=C/c2ccc(N(C)C)cc2)c(O)c1)Cc1ccccc1,97.5%,6.3,73.8%,5.06 µM,1.6,> 500 µM,82.6 µM,13.1 µM,1.68 µM,1.44 µM,91.9%,,
CCN(CCCCCCOc1ccc(C(=O)/C=C/c2ccc(N(C)C)cc2)c(O)c1)Cc1ccc(N(C)C)cc1,95%,23.3,84.4%,7.95 µM,1.4,> 500 µM,53.6 µM,2.3 µM,1.38 µM,1.37 µM,95.6%,,
CCN(CCCCOc1ccc(C(=O)/C=C/c2ccc(N(C)C)cc2)c(O)c1)Cc1ccc(N(C)C)cc1,91.6%,7.2,78.8%,1.96 µM,1.5,68.9 µM,17.2 µM,2.4 µM,2.1 µM,1.35 µM,91.7%,,
CCN(CCCOc1ccc(C(=O)/C=C/c2ccccc2)c(O)c1)Cc1ccccc1N(C)C,,84.4,,2 µM,1.3,> 500 µM,67.8 µM,0.8 µM,,0.31 µM,,23%,
CCN(CCCCOc1ccc(/C=C/C(=O)c2ccc(N(C)C)cc2O)cc1)Cc1ccccc1N(C)C,,2.9,,3.02 µM,1.5,> 500 µM,12.3 µM,4.3 µM,,,,75.8%,
CCN(CCCCOc1ccc(/C=C/C(=O)c2ccc(N(C)C)cc2O)cc1)Cc1ccccc1OC,,2,,1.63 µM,1.6,> 500 µM,9.2 µM,4.6 µM,,0.71 µM,,70.1%,
CCN(CCCCCCOc1ccc(C(=O)/C=C/c2ccc(N(C)C)cc2)c(O)c1)Cc1ccccc1,84.4%,15,88.3%,3.59 µM,1.4,> 500 µM,31.6 µM,2.1 µM,3.17 µM,4 µM,91%,,
CCN(CC)CCCOc1ccc(C(=O)/C=C/c2ccc(N(C)C)cc2)c(O)c1,,11.5,,1.35 µM,1.2,> 500 µM,47.1 µM,4.1 µM,,2.25 µM,,64.1%,
COc1ccc(/C=C/C(=O)c2ccc(N(C)C)cc2O)cc1,,3.2,,> 500 µM,1.5,> 500 µM,42.5 µM,13.3 µM,,> 500 µM,,36.1%,
CCN(CCCOc1ccc(C(=O)/C=C/c2ccc(N(C)C)cc2)c(O)c1)Cc1ccccc1OC,98.1%,2.4,74.8%,5.3 µM,1.5,> 500 µM,26.3 µM,10.8 µM,3.56 µM,0.63 µM,95.2%,,
COc1cc2c(cc1OC)C(=O)C(CC1CCN(Cc3ccccc3)CC1)C2 (configuration not stated) [DONEPEZIL],,,,,,,,,,,,,Not Active
CCN(CCCOc1ccc(C(=O)/C=C/c2ccc(N(C)C)cc2)c(O)c1)Cc1ccccc1N(C)C,96.6%,7.4,89.5%,1.59 µM,2.1,339 µM,23.6 µM,3.2 µM,1.27 µM,0.21 µM,94.8%,,
